Measured values taken from ChEMBL document CHEMBL1681709, “Structure-activity relationship studies on 1-(5-carboxyindol-1-yl)-propan-2-one inhibitors of human cytosolic phospholipase A2α: variation of the activated ketone moiety” (Bioorg Med Chem Lett, 2011).
Activity calls are given as the source filed them. The calls are words filed in the database; no cut-off is given here.

Key:
[1] = Inhibition of human platelet cytosolic phospholipase A2alpha
Method in brief: (§1)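 cPLA2α isolated from human platelets. Reactions were stopped after 60 min with acetonitrile/methanol/0.1 M aqueous EDTA-Na2 containing 4-undecyloxybenzoic acid as internal standard and NDGA as oxygen scavenger. Released arachidonic acid was cleaned up by solid-phase extraction and quantified by RP-HPLC with UV detection at 200 nm. Results are IC50 or % inhibition at 10 μM, as means of at least two independent determinations.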

[2] = species on record: Homo sapiens; test: Inhibition of human platelet cytosolic phospholipase A2alpha at 10 uM; method in brief: as §1

SMILES	IC50 [1] [µM]	inhibition [2]
CCCCCCCCc1ccc(OC/C(Cn2ccc3cc(C(=O)O)ccc32)=N\O)cc1	> 10	32%
CCCCCCCCc1ccc(OCC(Cn2ccc3cc(C(=O)O)ccc32)=NOC)cc1 (mixture of isomers)	> 10	22%
CCCCCCCCc1ccc(OCC(Cn2ccc3cc(C(=O)O)ccc32)OS(C)(=O)=O)cc1 (racemic)	> 10	16%
CCCCCCCCc1ccc(OCC(Cn2ccc3cc(C(=O)O)ccc32)NC(=O)OC)cc1 (racemic)	> 10	21%
CCCCCCCCc1ccc(OCC(Cn2ccc3cc(C(=O)O)ccc32)NC(=O)Oc2ccccc2)cc1 (racemic)	4.6	–
CCCCCCCCc1ccc(OCC(Cn2ccc3cc(C(=O)O)ccc32)NC(=O)Oc2ccc(F)cc2)cc1 (racemic)	1.7	–
CCCCCCCCc1ccc(OCC(Cn2ccc3cc(C(=O)O)ccc32)NC(=O)Oc2ccc(Cl)cc2)cc1 (racemic)	> 10	28%
CCCCCCCCc1ccc(OCC(Cn2ccc3cc(C(=O)O)ccc32)NC(=O)Oc2cccc(F)c2)cc1 (racemic)	5.1	–
CCCCCCCCc1ccc(OCC(Cn2ccc3cc(C(=O)O)ccc32)NC(=O)Nc2ccccc2)cc1 (racemic)	–	inactive
CCCCCCCCc1ccc(OCC(Cn2ccc3cc(C(=O)O)ccc32)NC(=O)Oc2ccccc2OC)cc1 (racemic)	–	inactive
CCCCCCCCc1ccc(OCC(Cn2ccc3cc(C(=O)O)ccc32)NC(C)=O)cc1 (racemic)	–	inactive
CCCCCCCCc1ccc(OCC(Cn2ccc3cc(C(=O)O)ccc32)OC(=O)Nc2ccccc2)cc1 (racemic)	–	inactive
CCCCCCCCc1ccc(OCC(Cn2ccc3cc(C(=O)O)ccc32)OC(C)=O)cc1 (racemic)	–	inactive

Further lines, results first:

IC50 [1] [µM]	inhibition [2]	SMILES
> 10	42%	CCCCCCCCc1ccc(OC/C(Cn2ccc3cc(C(=O)O)ccc32)=N/O)cc1
> 10	18%	CCCCCCCCc1ccc(OCC(Cn2ccc3cc(C(=O)O)ccc32)OC(=O)c2ccccc2)cc1 (racemic)
4.3	–	CCCCCCCCc1ccc(OCC(Cn2ccc3cc(C(=O)O)ccc32)N=[N+]=[N-])cc1 (racemic)
> 10	37%	CCCCCCCCc1ccc(OCC(N)Cn2ccc3cc(C(=O)O)ccc32)cc1 (racemic)
> 10	23%	CCCCCCCCc1ccc(OCC(Cn2ccc3cc(C(=O)O)ccc32)NC(=O)Oc2ccc(OC)cc2)cc1 (racemic)
–	inactive	CCCCCCCCc1ccc(OCC(Cn2ccc3cc(C(=O)O)ccc32)NC(=O)Oc2ccccc2Cl)cc1 (racemic)
–	inactive	CCCCCCCCc1ccc(OCC(Cn2ccc3cc(C(=O)O)ccc32)NC(=O)Oc2ccccc2F)cc1 (racemic)
–	inactive	CCCCCCCCc1ccc(OCC(Cn2ccc3cc(C(=O)O)ccc32)NC(=O)c2ccccc2)cc1 (racemic)
2.3	–	CCCCC/C=C\C/C=C\C/C=C\C/C=C\CCCC(=O)C(F)(F)F [ARACHIDONYL TRIFLUOROMETHYLKETONE]
